Calls of active or inactive are those of the source. The calls are words filed in the database; no cut-off is given here.
Key:
[1] = target: T1, N-formyl peptide receptor 2 (Homo sapiens, UniProt P25090); test: Agonist activity at human FPR2 expressed in HEK 293 cells co-expressing Galpha15 measured every 1.5 sec for 80 sec by Fluo-4 NW staining based scanning fluorometric method; format: cell-based, HEK293
T1 sequence (P25090 whole entry): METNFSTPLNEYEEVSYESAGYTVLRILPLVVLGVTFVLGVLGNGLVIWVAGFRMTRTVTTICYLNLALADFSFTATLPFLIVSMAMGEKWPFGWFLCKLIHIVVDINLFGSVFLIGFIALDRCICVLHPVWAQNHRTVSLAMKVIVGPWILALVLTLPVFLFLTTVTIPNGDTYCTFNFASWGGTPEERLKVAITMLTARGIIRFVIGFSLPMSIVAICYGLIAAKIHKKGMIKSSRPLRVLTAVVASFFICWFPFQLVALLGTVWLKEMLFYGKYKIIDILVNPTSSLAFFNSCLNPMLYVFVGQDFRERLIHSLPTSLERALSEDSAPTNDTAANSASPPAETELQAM
Summary of the method: (§1)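 HEK293 cells were transiently co-transfected with FPR plus Gα15 (Lipofectamine 2000), then reseeded after 24 h on poly-D-lysine plates and grown one more day. Cells were loaded with Fluo-4 NW for 45 min at 37°C. Compound was added and fluorescence (ex 485/em 525 nm) read for 80 s at 1.5 s intervals. Response = maximal peak minus basal.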

fMet-Leu-Phe receptor = target: T2, fMet-Leu-Phe receptor (Homo sapiens, UniProt P21462); test: Agonist activity at human FPR1 expressed in HEK 293 cells co-expressing Galpha15 measured every 1.5 sec for 80 sec by Fluo-4 NW staining based scanning fluorometric method; format: cell-based, HEK293
T2 sequence (P21462 whole entry): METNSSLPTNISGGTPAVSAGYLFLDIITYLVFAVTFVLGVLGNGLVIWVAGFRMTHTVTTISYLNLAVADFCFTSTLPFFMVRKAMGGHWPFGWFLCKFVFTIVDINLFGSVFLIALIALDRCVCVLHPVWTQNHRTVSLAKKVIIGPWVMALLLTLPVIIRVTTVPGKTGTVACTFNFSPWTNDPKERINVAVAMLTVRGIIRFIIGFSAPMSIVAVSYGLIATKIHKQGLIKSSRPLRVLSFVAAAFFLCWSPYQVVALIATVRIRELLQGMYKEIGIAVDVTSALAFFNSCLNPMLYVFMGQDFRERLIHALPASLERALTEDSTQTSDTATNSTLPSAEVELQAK

[2] = target: T3, Formyl peptide receptor 2 (Mus musculus, UniProt O88536); test: Agonist activity at mouse FPR2 expressed in HEK 293 cells co-expressing Galpha15 measured every 1.5 sec for 80 sec by Fluo-4 NW staining based scanning fluorometric method; format: cell-based, HEK293; summary of the method: as §1
T3 sequence (O88536 whole entry): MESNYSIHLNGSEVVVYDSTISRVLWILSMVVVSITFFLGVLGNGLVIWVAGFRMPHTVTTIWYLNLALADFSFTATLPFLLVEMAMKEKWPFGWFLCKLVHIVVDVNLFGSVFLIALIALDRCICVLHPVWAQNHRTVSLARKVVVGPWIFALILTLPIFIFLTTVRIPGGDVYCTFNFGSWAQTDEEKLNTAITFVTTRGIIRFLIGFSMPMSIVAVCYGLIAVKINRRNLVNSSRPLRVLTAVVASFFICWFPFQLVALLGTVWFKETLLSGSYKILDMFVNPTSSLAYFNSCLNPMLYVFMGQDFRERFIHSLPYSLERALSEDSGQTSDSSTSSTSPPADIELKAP

[3] = In vivo […] in mouse assessed as reduction in LPS-induced neutrophil infiltration in BALF cells at 1 mg/kg, po relative to control; format: functional
Summary of the method: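 Mice were given LPS and dosed orally at 1 mg/kg. Neutrophils in BALF were counted, and percent inhibition was calculated.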

Cytochrome P450 3A4 = Cytochrome P450 3A4 (Homo sapiens, UniProt P08684); test: Inhibition of recombinant human CYP3A4; format: ADME
Chain of Cytochrome P450 3A4 (P08684 whole entry): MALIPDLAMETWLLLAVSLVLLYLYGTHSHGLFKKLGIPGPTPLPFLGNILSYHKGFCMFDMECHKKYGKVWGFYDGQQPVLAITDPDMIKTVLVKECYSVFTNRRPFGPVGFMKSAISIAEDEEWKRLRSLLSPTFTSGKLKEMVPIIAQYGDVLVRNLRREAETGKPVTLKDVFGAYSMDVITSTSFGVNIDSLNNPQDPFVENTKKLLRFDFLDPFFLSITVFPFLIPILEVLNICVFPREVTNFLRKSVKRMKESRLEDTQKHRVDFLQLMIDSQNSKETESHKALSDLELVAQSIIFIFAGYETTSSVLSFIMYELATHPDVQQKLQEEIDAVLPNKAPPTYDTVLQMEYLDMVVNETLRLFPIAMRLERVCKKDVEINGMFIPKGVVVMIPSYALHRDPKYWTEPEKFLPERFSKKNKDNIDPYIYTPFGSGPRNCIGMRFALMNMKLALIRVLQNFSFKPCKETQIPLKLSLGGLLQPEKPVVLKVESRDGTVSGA

Mus musculus [4] = test: Cardioprotective activity in C57BL/6 mouse model of LAD coronary artery ligation-induced myocardial infarction assessed as reduction in LV chamber area at 100 mg/kg, po and measured after 28 days; format: functional, organism-based; conditions: time 28.0 day
Summary of the method: (§2)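 Male C57BL/6 mice (10-12 weeks) underwent permanent LAD ligation. Captopril was given in drinking water (~100 mg/kg/day). Endpoints were taken at 28 days post-MI, with histomorphometry of LV cross sections for scar length.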

Mus musculus [5] = test: Cardioprotective activity in C57BL/6 mouse model of LAD coronary artery ligation-induced myocardial infarction assessed as reduction in heart weight at 100 mg/kg, po and measured after 28 days; format: functional, organism-based; conditions: time 28.0 day; summary of the method: as §2
Mus musculus [6] = test: Cardioprotective activity in C57BL/6 mouse model of LAD coronary artery ligation-induced myocardial infarction assessed as reduction in scar length at 0.3 mg/kg, po and measured after 28 days relative to control; format: functional, organism-based; conditions: time 28.0 day
Summary of the method: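 Male C57BL/6 mice (10-12 weeks) underwent permanent LAD ligation under ketamine/xylazine, with shams having an untightened suture. Compound (0.3 mg/kg/d) or vehicle was given by oral gavage once daily (5 mL/kg) from post-MI day 4 for 24 days. Endpoints were taken at 28 days post-MI; scar length was quantified from LV cross sections.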

Row | Structure (SMILES) | EC50 [1] | EC50 (fMet-Leu-Phe receptor) | other results
1 | COc1ccc(CCNC(=O)Nc2ccc(Cl)cc2)cc1 | 990 nM | – | –
2 | COc1cc(F)c([C@@H]2CNC(=O)[C@H]2NC(=O)Nc2ccc(C#N)cc2)c(F)c1 | – | 350 nM | –
3 | COc1ccc([C@@H]2CNC(=O)[C@H]2NC(=O)Nc2ccc(F)cc2)c(C)c1 | 1.6 nM | – | –
4 | COc1ccc([C@@H]2CNC(=O)[C@H]2NC(=O)Nc2ccc(F)cc2)c(Cl)c1 | 4 nM | – | –
5 | COc1ccc([C@@H]2CNC(=O)[C@H]2NC(=O)Nc2ccc(F)cc2)cc1 | 0.085 nM | – | –
6 | COc1ccc([C@@H]2CNC(=O)[C@H]2NC(=O)Nc2ccc(Cl)cc2)cc1 | 0.092 nM | – | –
7 | COc1cc(F)c([C@@H]2CNC(=O)[C@H]2NC(=O)Nc2ccc(F)cc2)cc1F | – | 17 nM | –
8 | COc1cc(F)c([C@@H]2CNC(=O)[C@H]2NC(=O)Nc2cc3ccccc3s2)c(F)c1 | – | 3000 nM | –
9 | COc1ccc([C@@H]2CNC(=O)[C@H]2NC(=O)Nc2ccc(F)cc2)cc1F | 0.9 nM | – | –
10 | COc1cnc([C@@H]2CNC(=O)[C@H]2NC(=O)Nc2ccc(F)cc2)c(F)c1 | – | 190 nM | –
11 | COc1cc(F)c([C@@H]2CNC(=O)[C@H]2NC(=O)Nc2ccc(F)c(O)c2)c(F)c1 | 0.087 nM | 72 nM | –
12 | CCOc1cc(F)c([C@@H]2CNC(=O)[C@H]2NC(=O)Nc2ccc(F)cc2)c(F)c1 | 14 nM | – | –
13 | N#Cc1cc(F)c([C@@H]2CNC(=O)[C@H]2NC(=O)Nc2ccc(F)cc2)c(F)c1 | 9.7 nM | 40000 nM | –
14 | COc1cc(F)c([C@@H]2CNC(=O)[C@H]2NC(=O)Nc2ccc(Cl)cc2)c(F)c1 | – | 120 nM | –
15 | COc1cc(F)c([C@@H]2CNC(=O)[C@H]2NC(=O)Nc2ccc(Cl)s2)c(F)c1 | – | 1200 nM | EC50 [2]: 1.4 nM; inhibition in vivo at 1 mg/kg [3]: 84%; IC50 (Cytochrome P450 3A4): 5600 nM
16 | COc1cc(F)c([C@@H]2CNC(=O)[C@H]2NC(=O)Nc2ccc(Br)cc2)c(F)c1 | 0.19 nM | 96 nM | –
17 | COc1cc(F)c([C@@H]2CNC(=O)[C@H]2NC(=O)Nc2ccc(F)c(F)c2)c(F)c1 | – | 820 nM | EC50 [2]: 8.5 nM; inhibition in vivo at 1 mg/kg [3]: 4.9%; IC50 (Cytochrome P450 3A4): > 20000 nM
18 | COc1cc(F)c([C@@H]2CNC(=O)[C@H]2NC(=O)Nc2ccc(C)cc2)c(F)c1 | 2 nM | – | –
19 | COc1cc(F)c([C@@H]2CNC(=O)[C@H]2NC(=O)Nc2cccc(F)c2)c(F)c1 | – | 1700 nM | –
20 | COc1cc(F)c([C@@H]2CNC(=O)[C@H]2NC(=O)Nc2ccc(Cl)c(O)c2)c(F)c1 | 0.05 nM | 40 nM | –
21 | COc1cc(F)c([C@@H]2CNC(=O)[C@H]2NC(=O)Nc2cc(C)ns2)c(F)c1 | – | 290 nM | –

Row | Structure (SMILES) | EC50 [1] | EC50 (fMet-Leu-Phe receptor) | other results
22 | CNc1cc(F)c([C@@H]2CNC(=O)[C@H]2NC(=O)Nc2ccc(F)cc2)c(F)c1 | 1.4 nM | – | –
23 | COc1cc(F)c([C@@H]2CNC(=O)[C@H]2NC(=O)Nc2ccc(F)cc2)c(F)c1 | 0.14 nM | 280 nM | EC50 [2]: 1.5 nM; inhibition in vivo at 1 mg/kg [3]: 97%; IC50 (Cytochrome P450 3A4): > 20000 nM
24 | CCc1cc(F)c([C@@H]2CNC(=O)[C@H]2NC(=O)Nc2ccc(F)cc2)c(F)c1 | 5.8 nM | – | –
25 | COc1cc(F)c([C@@H]2CNC(=O)[C@H]2NC(=O)Nc2ncc(Cl)s2)c(F)c1 | 1.9 nM | – | –
26 | COc1cc(F)c([C@@H]2CNC(=O)[C@H]2NC(=O)Nc2ccc(C)c(O)c2)c(F)c1 | 0.078 nM | 1000 nM | EC50 [2]: 0.63 nM; inhibition in vivo at 1 mg/kg [3]: 55%; IC50 (Cytochrome P450 3A4): > 20000 nM
27 | COc1cc(F)c([C@@H]2CNC(=O)[C@H]2NC(=O)Nc2ccc(Cl)cn2)c(F)c1 | 4.5 nM | – | –
28 | O=C(Nc1ccc(F)cc1)N[C@@H]1C(=O)NC[C@H]1c1ccc(Cl)cc1F | 3.1 nM | 29 nM | –
29 | COc1ccc([C@H]2CNC(=O)[C@@H]2NC(=O)Nc2ccc(Cl)cc2)cc1 | 34 nM | – | –
30 | COc1cc(F)c([C@@H]2CNC(=O)[C@H]2NC(=O)Nc2ccccc2F)c(F)c1 | 43 nM | – | –
31 | C[C@H](CS)C(=O)N1CCC[C@H]1C(=O)O | – | – | Activity (Mus musculus [4]): Active; Activity (Mus musculus [5]): Active; Activity (Mus musculus [6]): inactive
32 | COc1ccc([C@@H]2CNC(=O)[C@H]2NC(=O)Nc2ccc(Cl)cc2)cc1 (racemic) | 0.18 nM | – | –
33 | COc1ccc([C@@H]2NC(=O)[C@H]2NC(=O)Nc2ccc(Cl)cc2)cc1 (racemic) | > 100 nM | > 10000 nM | –
34 | COc1ccc(CC(CO)NC(=O)Nc2ccc(Cl)cc2)cc1 (racemic) | 6.8 nM | – | –
35 | COc1ccc(CC(NC(=O)Nc2ccc(Cl)cc2)C(=O)O)cc1 (racemic) | 31 nM | – | –
36 | COc1ccc([C@@H]2NC(=O)[C@@H]2NC(=O)Nc2ccc(Cl)cc2)cc1 (racemic) | 12 nM | > 10000 nM | –
37 | COc1ccc(CC(C)NC(=O)Nc2ccc(Cl)cc2)cc1 (racemic) | 23 nM | – | –
38 | COc1ccc([C@@H]2CCNC(=O)[C@H]2NC(=O)Nc2ccc(Cl)cc2)cc1 (racemic) | 0.11 nM | – | –
39 | COc1ccc([C@@H]2CNC(=O)[C@@H]2NC(=O)Nc2ccc(Cl)cc2)cc1 (racemic) | 0.91 nM | – | –
40 | COc1ccc(CC(NC(=O)Nc2ccc(Cl)cc2)C(N)=O)cc1 (racemic) | 3.6 nM | > 10000 nM | –
41 | COc1ccc(C2CNC(=O)C2NC(=O)Nc2ccc(Cl)cc2)cc1 (single isomer, unassigned; (+)) | 0.9 nM | – | –
42 | COc1ccc(C2CNC(=O)C2NC(=O)Nc2ccc(Cl)cc2)cc1 (single isomer, unassigned; (-)) | 4.6 nM | – | –
